Calls of active or inactive are those of the source. The rule behind the calls is not given here.
Key:
Cathepsin B [1] = molecular target: T1, Cathepsin B (Homo sapiens, UniProt P07858); experiment: Inhibition of human liver cathepsin B assessed as pseudo Michaelis-Menten constant at 10 nM using varying levels of Z-Arg-Arg-AMC as substrate measured every 5 mins for 1 hr by fluorescence assay
Cathepsin B [2] = molecular target: T1, Cathepsin B; experiment: Inhibition of human liver cathepsin B assessed as inhibition constant using Z-Arg-Arg-AMC as substrate measured every 5 mins for 1 hr by fluorescence assay
Cathepsin B [3] = molecular target: T1, Cathepsin B; experiment: Inhibition of human liver cathepsin B assessed as second order rate constant using Z-Arg-Arg-AMC as substrate measured every 5 mins for 1 hr by fluorescence assay
Method in brief: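 Human liver cathepsin B, 2 nM final, in 0.1 M phosphate pH 5.8 (1 mM EDTA, 2.7 mM DTT, 0.03% Brij35). Enzyme mixed with conjugate (1–500 nM final), then Z-Arg-Arg-AMC added (800 μM final); 37 °C. […] Biological triplicate.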

K (Cathepsin B [1]): 185 µM
inhibition (Cathepsin B [2]): inactive
inhibition (Cathepsin B [3]): inactive
Compound: CC(C)C[C@H](NC(=O)CCC(=O)O)C(=O)N[C@@H](CCCNC(=N)N)C(=O)NCCN=[N+]=[N-]

Source: ChEMBL document CHEMBL4350999, “Enhanced tumor retention of NTSR1-targeted agents by employing a hydrophilic cysteine cathepsin inhibitor” (Eur J Med Chem, 2019)
